# The source made the active and inactive calls. No cut-off for these calls is given here.
# Tests used:
# Schistosoma mansoni [1] = experiment: Antischistosomal activity against NMRI mouse juvenile Schistosoma mansoni infection model assessed as reduction of total worm burden at 200 mg/kg, po after 28 days; type: functional; parameters: scale not given: the % may be the effect or the level left
# Outline: (§1)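 Juvenile-infection model: mice carrying Liberian-strain S. mansoni got one oral dose at day 21 postinfection, as a suspension in 7% Tween 80/3% ethanol. There were 3–5 per group, plus untreated controls. Necropsy by exsanguination followed 28 days after treatment. Liver and mesenteric-vein worms were collected, sexed and counted. Total and female burden reductions were calculated versus controls, with Kruskal-Wallis testing.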
# Schistosoma mansoni [2] = experiment: Antischistosomal activity against NMRI mouse juvenile Schistosoma mansoni infection model assessed as reduction of female worm burden at 200 mg/kg, po after 28 days; type: functional; parameters: scale not given: the % may be the effect or the level left; outline: as §1
# Schistosoma mansoni [3] = experiment: Antischistosomal activity against NMRI mouse juvenile Schistosoma mansoni infection model assessed as number of cured mouse at 200 mg/kg, po after 28 days; type: functional, organism-based; parameters: dose 200 mg/kg; outline: as §1
# Schistosoma mansoni [4] = experiment: Antischistosomal activity against NMRI mouse adult Schistosoma mansoni infection model assessed as reduction of female worm burden at 400 mg/kg, po after 28 days; type: functional; parameters: scale not given: the % may be the effect or the level left
# Outline: (§2)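 Mice with a Liberian-strain S. mansoni infection were dosed at 49 days postinfection with a single oral dose of compound suspended in 7% Tween 80/3% ethanol. Groups held 3–5 animals, with untreated controls. At 28 days posttreatment, animals were killed by bleeding. Worms in liver and mesenteric veins were removed, sexed and counted. Reductions were calculated against controls and tested by Kruskal-Wallis.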
# Schistosoma mansoni [5] = experiment: Antischistosomal activity against NMRI mouse adult Schistosoma mansoni infection model assessed as reduction of total worm burden at 400 mg/kg, po after 28 days; type: functional; parameters: scale not given: the % may be the effect or the level left; outline: as §2
# Schistosoma mansoni [6] = experiment: Antischistosomal activity against NMRI mouse adult Schistosoma mansoni infection model assessed as number of cured mouse at 400 mg/kg, po after 28 days; type: functional, organism-based; parameters: dose 400 mg/kg; outline: as §2
# Schistosoma mansoni [7] = experiment: Antischistosomal activity against Syrian golden hamster juvenile Schistosoma mansoni infection model assessed as reduction of female worm burden at 200 mg/kg, po after 28 days; type: functional; parameters: scale not given: the % may be the effect or the level left
# Outline: (§3)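 Hamsters infected with Liberian-strain S. mansoni were treated once orally at 21 days (juvenile lines) or 49 days (adult lines) postinfection. Doses were 50, 100 or 200 mg/kg, in 7% Tween 80/3% ethanol suspension. Groups had 3–4 animals, with untreated controls. After 28 days, animals were bled out. Worms from liver and mesenteric veins were sexed and counted, and cures and burden reductions versus controls were recorded (Kruskal-Wallis).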
# Schistosoma mansoni [8] = experiment: Antischistosomal activity against Schistosoma mansoni assessed as worm death at 20 ug/ml after 72 hrs; type: functional, organism-based
# Outline: (§4)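 Adult S. mansoni (Liberian strain, 49-day-old) were held two males and two females per well, in duplicate, in Hanks' balanced salt solution with 20% calf serum, 300 IU/ml penicillin and 300 μg/ml streptomycin. Drug was given at 20 μg/ml final from a 1 mg/ml stock in 60% DMSO; solvent control was 1.2% DMSO. Incubation was at 37°C in 5% CO2. Worms were scored under a dissecting microscope at 24, 48 and 72 h for death, motor activity and tegument.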
# Schistosoma mansoni [9] = experiment: Antischistosomal activity against Syrian golden hamster juvenile Schistosoma mansoni infection model assessed as number of cured mouse at 50 mg/kg, po after 28 days; type: functional, organism-based; parameters: dose 50 mg/kg; outline: as §3
# Schistosoma mansoni [10] = experiment: Antischistosomal activity against Syrian golden hamster adult Schistosoma mansoni infection model assessed as reduction of female worm burden at 100 mg/kg, po after 28 days; type: functional; parameters: scale not given: the % may be the effect or the level left; outline: as §3
# Schistosoma mansoni [11] = experiment: Antischistosomal activity against Syrian golden hamster adult Schistosoma mansoni infection model assessed as reduction of female worm burden at 200 mg/kg, po after 28 days; type: functional; parameters: scale not given: the % may be the effect or the level left; outline: as §3
# Schistosoma japonicum [12] = experiment: Antischistosomal activity against New Zealand rabbit adult Schistosoma japonicum infection model assessed as reduction of female worm burden at 15 mg/kg, po; type: functional; parameters: scale not given: the % may be the effect or the level left
# Outline: (§5)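 Rabbits were infected percutaneously with 200 S. japonicum (Anhui strain) cercariae via shaved abdominal skin. A single 15 mg/kg oral dose in Tween 80/ethanol suspension was given 35 days postinfection, with untreated controls. After sacrifice by blood letting, worms were perfused from hepatic and portomesenteric veins, sexed and counted. Cures and burden reductions were determined versus controls (Kruskal-Wallis).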
# Schistosoma mansoni [13] = experiment: Antischistosomal activity against Syrian golden hamster adult Schistosoma mansoni infection model assessed as number of cured mouse at 100 mg/kg, po after 28 days; type: functional, organism-based; parameters: dose 100 mg/kg; outline: as §3
# Schistosoma mansoni [14] = experiment: Antischistosomal activity against Syrian golden hamster juvenile Schistosoma mansoni infection model assessed as reduction of female worm burden at 50 mg/kg, po after 28 days; type: functional; parameters: scale not given: the % may be the effect or the level left; outline: as §3
# Schistosoma mansoni [15] = experiment: Tegumental alteration in Schistosoma mansoni at 20 ug/ml after 48 hrs; type: functional, organism-based; outline: as §4
# Schistosoma mansoni [16] = experiment: Antischistosomal activity against Syrian golden hamster juvenile Schistosoma mansoni infection model assessed as reduction of total worm burden at 200 mg/kg, po after 28 days; type: functional; parameters: scale not given: the % may be the effect or the level left; outline: as §3
# Schistosoma mansoni [17] = experiment: Antischistosomal activity against Syrian golden hamster juvenile Schistosoma mansoni infection model assessed as reduction of female worm burden at 100 mg/kg, po after 28 days; type: functional; parameters: scale not given: the % may be the effect or the level left; outline: as §3
# Schistosoma mansoni [18] = experiment: Tegumental alteration in Schistosoma mansoni at 20 ug/ml after 72 hrs; type: functional, organism-based; outline: as §4
# Schistosoma mansoni [19] = experiment: Antischistosomal activity against Syrian golden hamster adult Schistosoma mansoni infection model assessed as reduction of total worm burden at 100 mg/kg, po after 28 days; type: functional; parameters: scale not given: the % may be the effect or the level left; outline: as §3
# Schistosoma japonicum [20] = experiment: Antischistosomal activity against New Zealand rabbit adult Schistosoma japonicum infection model assessed as reduction of total worm burden at 15 mg/kg, po; type: functional; parameters: scale not given: the % may be the effect or the level left; outline: as §5
# Schistosoma mansoni [21] = experiment: Antischistosomal activity against Syrian golden hamster juvenile Schistosoma mansoni infection model assessed as reduction of total worm burden at 100 mg/kg, po after 28 days; type: functional; parameters: scale not given: the % may be the effect or the level left; outline: as §3
# Schistosoma mansoni [22] = experiment: Antischistosomal activity against Schistosoma mansoni assessed as worm death at 20 ug/ml after 48 hrs; type: functional, organism-based; outline: as §4
# Schistosoma mansoni [23] = experiment: Antischistosomal activity against Syrian golden hamster adult Schistosoma mansoni infection model assessed as reduction of total worm burden at 50 mg/kg, po after 28 days; type: functional; parameters: scale not given: the % may be the effect or the level left; outline: as §3
# Schistosoma mansoni [24] = experiment: Reduction of motor activity of Schistosoma mansoni at 20 ug/ml after 48 hrs; type: functional, organism-based; outline: as §4
# Schistosoma japonicum [25] = experiment: Antischistosomal activity against Syrian golden hamster adult Schistosoma japonicum infection model assessed as reduction of total worm burden at 200 mg/kg, po; type: functional; parameters: scale not given: the % may be the effect or the level left
# Outline: (§6)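 Hamsters received 100 S. japonicum (Anhui strain) cercariae through shaved abdominal skin. At 35 days postinfection, they were given a single 200 mg/kg oral dose in Tween 80/ethanol suspension, with untreated controls. Animals were killed by bleeding, and worms were recovered by perfusion of hepatic and portomesenteric veins. Worms were sexed and counted, and reductions were computed against controls (Kruskal-Wallis).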
# Schistosoma mansoni [26] = experiment: Antischistosomal activity against Syrian golden hamster adult Schistosoma mansoni infection model assessed as number of cured mouse at 50 mg/kg, po after 28 days; type: functional, organism-based; parameters: dose 50 mg/kg; outline: as §3
# Schistosoma mansoni [27] = experiment: Antischistosomal activity against Schistosoma mansoni assessed as worm death at 20 ug/ml after 24 hrs; type: functional, organism-based; outline: as §4
# Schistosoma mansoni [28] = experiment: Antischistosomal activity against Syrian golden hamster adult Schistosoma mansoni infection model assessed as reduction of female worm burden at 50 mg/kg, po after 28 days; type: functional; parameters: scale not given: the % may be the effect or the level left; outline: as §3
# Schistosoma mansoni [29] = experiment: Antischistosomal activity against Syrian golden hamster adult Schistosoma mansoni infection model assessed as number of cured mouse at 200 mg/kg, po after 28 days; type: functional, organism-based; parameters: dose 200 mg/kg; outline: as §3
# Schistosoma mansoni [30] = experiment: Reduction of motor activity of Schistosoma mansoni at 20 ug/ml after 24 hrs; type: functional, organism-based; outline: as §4
# Schistosoma mansoni [31] = experiment: Antischistosomal activity against Syrian golden hamster adult Schistosoma mansoni infection model assessed as reduction of total worm burden at 200 mg/kg, po after 28 days; type: functional; parameters: scale not given: the % may be the effect or the level left; outline: as §3
# Schistosoma japonicum [32] = experiment: Antischistosomal activity against Syrian golden hamster adult Schistosoma japonicum infection model assessed as reduction of female worm burden at 200 mg/kg, po; type: functional; parameters: scale not given: the % may be the effect or the level left; outline: as §6
# Schistosoma japonicum [33] = experiment: Antischistosomal activity against New Zealand rabbit adult Schistosoma japonicum infection model assessed as number of […] mg/kg, po; type: functional, organism-based; parameters: dose 15 mg/kg; outline: as §5
# Schistosoma mansoni [34] = experiment: Reduction of motor activity of Schistosoma mansoni at 20 ug/ml after 72 hrs; type: functional, organism-based; outline: as §4
# Schistosoma mansoni [35] = experiment: Antischistosomal activity against Syrian golden hamster juvenile Schistosoma mansoni infection model assessed as reduction of total worm burden at 50 mg/kg, po after 28 days; type: functional; parameters: scale not given: the % may be the effect or the level left; outline: as §3
# Schistosoma mansoni [36] = experiment: Antischistosomal activity against Syrian golden hamster juvenile Schistosoma mansoni infection model assessed as number of cured mouse at 200 mg/kg, po after 28 days; type: functional, organism-based; parameters: dose 200 mg/kg; outline: as §3
# Schistosoma mansoni [37] = experiment: Tegumental alteration in Schistosoma mansoni at 20 ug/ml after 24 hrs; type: functional, organism-based; outline: as §4
# Schistosoma mansoni [38] = experiment: Antischistosomal activity against Syrian golden hamster juvenile Schistosoma mansoni infection model assessed as number of cured mouse at 100 mg/kg, po after 28 days; type: functional, organism-based; parameters: dose 100 mg/kg; outline: as §3
smiles,measurement,setting,value
C1CCC2(CC1)OOC1(CCCCC1)O2,Activity,Schistosoma mansoni [1],22.9%
same,Activity,Schistosoma mansoni [2],26.4%
same,Activity,Schistosoma mansoni [3],inactive
C1CCC2(CC1)COC1(O2)C2CC3CC(C2)CC1C3 (stereo not drawn),Activity,Schistosoma mansoni [1],0%
same,Activity,Schistosoma mansoni [2],0%
same,Activity,Schistosoma mansoni [3],inactive
C1CCC2(CC1)OOC1(O2)C2CC3CC(C2)CC1C3 (stereo not drawn),Activity,Schistosoma mansoni [4],29.3%
same,Activity,Schistosoma mansoni [1],82%
same,Activity,Schistosoma mansoni [5],29.1%
same,Activity,Schistosoma mansoni [2],79.2%
same,Activity,Schistosoma mansoni [6],inactive
same,Activity,Schistosoma mansoni [3],inactive
O=C(O)C[C@H]1CC[C@]2(CC1)OO[C@]1(O2)C2CC3CC(C2)CC1C3,Activity,Schistosoma mansoni [7],75.1%
same,Activity,Schistosoma mansoni [8],inactive
same,Activity,Schistosoma mansoni [9],inactive
same,Activity,Schistosoma mansoni [4],0%
same,Activity,Schistosoma mansoni [10],79.6%
same,Activity,Schistosoma mansoni [11],93.2%
same,Activity,Schistosoma japonicum [12],42.3%
same,Activity,Schistosoma mansoni [1],82%
same,Activity,Schistosoma mansoni [13],inactive
same,Activity,Schistosoma mansoni [14],67%
same,Activity,Schistosoma mansoni [15],inactive
same,Activity,Schistosoma mansoni [16],80.2%
same,Activity,Schistosoma mansoni [17],78.3%
same,Activity,Schistosoma mansoni [5],0%
same,Activity,Schistosoma mansoni [18],inactive
same,Activity,Schistosoma mansoni [19],69.2%
same,Activity,Schistosoma japonicum [20],40.7%
same,Activity,Schistosoma mansoni [21],83%
same,Activity,Schistosoma mansoni [22],inactive
same,Activity,Schistosoma mansoni [23],46.1%
same,Activity,Schistosoma mansoni [24],inactive
same,Activity,Schistosoma mansoni [2],87.3%
same,Activity,Schistosoma japonicum [25],94.2%
same,Activity,Schistosoma mansoni [26],inactive
same,Activity,Schistosoma mansoni [6],inactive
same,Activity,Schistosoma mansoni [3],inactive
same,Activity,Schistosoma mansoni [27],inactive
same,Activity,Schistosoma mansoni [28],38.9%
same,Activity,Schistosoma mansoni [29],inactive
same,Activity,Schistosoma mansoni [30],inactive
same,Activity,Schistosoma mansoni [31],85%
same,Activity,Schistosoma japonicum [32],100%
same,Activity,Schistosoma japonicum [33],inactive
same,Activity,Schistosoma mansoni [34],inactive
same,Activity,Schistosoma mansoni [35],73.4%
same,Activity,Schistosoma mansoni [36],inactive
same,Activity,Schistosoma mansoni [37],inactive
same,Activity,Schistosoma mansoni [38],inactive
C1CCC2(CC1)OCC1(O2)C2CC3CC(C2)CC1C3 (stereo not drawn),Activity,Schistosoma mansoni [1],2%
same,Activity,Schistosoma mansoni [2],4.8%
same,Activity,Schistosoma mansoni [3],inactive

# — ChEMBL document CHEMBL1147111, “In vitro and in vivo activities of synthetic trioxolanes against major human schistosome species” (Antimicrob Agents Chemother, 2007)
